Calls of active or inactive are those of the source. The rule behind the calls is not given here.
Experiments:
[1] = biological target: T1, Nucleotide-binding oligomerization domain-containing protein 2 (Homo sapiens, UniProt Q9HC29); assay: Inhibition of human NOD2 expressed in HEK293 cells assessed as suppression of MDP-stimulated ERK phosphorylation preincubated for 1 hr followed by MDP stimulation measured after 1 hr by Western blot analysis
[2] = system: Lewis lung carcinoma cell line; assay: Antitumor activity against mouse LLC cells implanted in C57BL/6 mouse assessed as tumor weight inhibition at 20 mg/kg, iv administered daily measured 11 days after tumor implantation; assay type: functional, organism-based
[3] = system: Lewis lung carcinoma cell line; assay: Potentiation of paclitaxel-mediated antitumor activity against mouse LLC cells implanted in C57BL/6 mouse assessed as tumor weight inhibition at 20 mg/kg, iv administered daily measured 11 days after tumor implantation (reference value: 34.54 %); assay type: functional; settings: 264 h, read-out: TGI
[4] = biological target: T1, Nucleotide-binding oligomerization domain-containing protein 2; assay: Inhibition of human NOD2 expressed in HEK293 cells assessed as suppression of MDP-stimulated JNK phosphorylation preincubated for 1 hr followed by MDP stimulation measured after 1 hr by Western blot analysis
[5] = biological target: T1, Nucleotide-binding oligomerization domain-containing protein 2; assay: Antagonist activity at human NOD2 expressed in HEK-Blue cells assessed as inhibition of MDP-stimulated cell activation preincubated for 3 hrs followed by MDP addition measured after 20 hrs by SEAP reporter gene assay; assay type: cell-based
Method in brief: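 HEK-Blue hNOD1 or hNOD2 cells preincubated with compound 3 h, then stimulated 20 h with C12-iE-DAP 50 ng/mL (NOD1) or MDP 100 ng/mL (NOD2); SEAP in supernatant quantified. Primary screen at 10 μM, hits repeated in triplicate; IC50 from dose-response, mean ± SD (n = 3), only for compounds reaching ≥50% inhibition at the screening concentration.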

[6] = biological target: T2, Nucleotide-binding oligomerization domain-containing protein 1 (Homo sapiens) (UniProt Q9Y239); assay: Inhibition of NOD1 in human PBMC-derived macrophages assessed as reduction in C12-iE-DAP-stimulated IL6 mRNA expression preincubated for 1 hr followed by C12-iE-DAP stimulation for 90 mins by RT-qPCR analysis
T2 sequence (whole entry): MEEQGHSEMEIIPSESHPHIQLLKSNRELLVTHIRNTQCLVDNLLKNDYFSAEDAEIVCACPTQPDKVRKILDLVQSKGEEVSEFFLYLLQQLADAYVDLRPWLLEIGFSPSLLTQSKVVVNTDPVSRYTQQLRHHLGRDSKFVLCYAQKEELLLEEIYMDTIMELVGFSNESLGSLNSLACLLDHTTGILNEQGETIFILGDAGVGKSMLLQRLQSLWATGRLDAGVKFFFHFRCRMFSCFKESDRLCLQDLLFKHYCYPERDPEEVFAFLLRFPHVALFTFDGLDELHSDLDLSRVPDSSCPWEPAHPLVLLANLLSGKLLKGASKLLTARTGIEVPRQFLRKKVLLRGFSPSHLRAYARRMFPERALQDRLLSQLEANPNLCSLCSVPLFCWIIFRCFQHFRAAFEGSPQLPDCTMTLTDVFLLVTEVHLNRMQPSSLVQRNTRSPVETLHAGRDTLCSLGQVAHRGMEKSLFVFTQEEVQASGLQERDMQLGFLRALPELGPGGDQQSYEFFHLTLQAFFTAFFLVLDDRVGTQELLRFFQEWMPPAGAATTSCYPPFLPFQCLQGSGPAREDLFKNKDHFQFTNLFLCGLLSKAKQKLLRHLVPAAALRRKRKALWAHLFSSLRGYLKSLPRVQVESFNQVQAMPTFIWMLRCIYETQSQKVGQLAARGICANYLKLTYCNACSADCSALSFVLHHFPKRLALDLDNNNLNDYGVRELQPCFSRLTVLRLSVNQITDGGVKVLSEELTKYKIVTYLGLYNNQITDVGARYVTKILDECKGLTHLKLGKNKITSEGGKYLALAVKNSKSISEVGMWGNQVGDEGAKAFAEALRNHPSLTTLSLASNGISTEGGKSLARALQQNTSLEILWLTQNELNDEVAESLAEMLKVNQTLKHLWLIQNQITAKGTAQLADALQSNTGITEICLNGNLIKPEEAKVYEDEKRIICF
Method in brief: (§1)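 Human CD14+ monocytes from donor PBMC, differentiated 7 days with M-CSF 20 ng/mL to macrophages; 1.0 × 10^6 cells pretreated 1 h with compound (final 0.1% DMSO), then C12-iE-DAP 500 ng/mL or MDP 5 μg/mL for 90 min. IL-6/TNF-α mRNA by qRT-PCR, normalized to GAPDH; stimulated response set to 100%.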

[7] = biological target: T1, Nucleotide-binding oligomerization domain-containing protein 2; assay: Inhibition of human NOD2 expressed in HEK293 cells assessed as reduction in MDP-stimulated IL8 secretion preincubated with compound followed by MDP stimulation measured after 24 hrs by ELISA; assay type: cell-based
[8] = biological target: T1, Nucleotide-binding oligomerization domain-containing protein 2; assay: Inhibition of human NOD2 expressed in HEK293 cells assessed as reduction of MDP-mediated decrease in IkBalpha levels preincubated for 1 hr followed by MDP addition measured after 1 hr by Western blot analysis
[9] = biological target: T1, Nucleotide-binding oligomerization domain-containing protein 2; assay: Inhibition of NOD2 in human PBMC-derived macrophages assessed as reduction in MDP-stimulated ERK phosphorylation at 1 to 10 uM preincubated for 1 hr followed by MDP stimulation for 1 hr by Western blot analysis
[10] = biological target: T2, Nucleotide-binding oligomerization domain-containing protein 1 (Homo sapiens); assay: Inhibition of NOD1 in human PBMC-derived macrophages assessed as reduction in C12-iE-DAP-stimulated IL6 mRNA expression at 10 uM preincubated for 1 hr followed by C12-iE-DAP stimulation for 90 mins by RT-qPCR analysis
Method in brief: as §1

[11] = biological target: T1, Nucleotide-binding oligomerization domain-containing protein 2; assay: Antagonist activity at human NOD2 expressed in HEK-Blue cells assessed as inhibition of MDP-stimulated cell activation at 5 uM preincubated for 3 hrs followed by MDP addition measured after 20 hrs by SEAP reporter gene assay; assay type: cell-based
[12] = biological target: T1, Nucleotide-binding oligomerization domain-containing protein 2; assay: Inhibition of NOD2 in human PBMC-derived macrophages assessed as reduction in MDP-stimulated TNFalpha mRNA expression preincubated for 1 hr followed by MDP stimulation for 90 mins by RT-qPCR analysis
Method in brief: as §1

[13] = biological target: T2, Nucleotide-binding oligomerization domain-containing protein 1 (Homo sapiens); assay: Inhibition of NOD1 in human PBMC-derived macrophages assessed as reduction in C12-iE-DAP-stimulated TNFalpha mRNA expression at 10 uM preincubated for 1 hr followed by C12-iE-DAP stimulation for 90 mins by RT-qPCR analysis
Method in brief: as §1

[14] = biological target: T2, Nucleotide-binding oligomerization domain-containing protein 1 (Homo sapiens); assay: Inhibition of NOD1 in human PBMC-derived macrophages assessed as reduction in C12-iE-DAP-stimulated ERK phosphorylation at 1 to 10 uM preincubated for 1 hr followed by C12-iE-DAP stimulation for 45 mins by Western blot analysis

T1 sequence (Q9HC29 whole entry, the tested form may be a part): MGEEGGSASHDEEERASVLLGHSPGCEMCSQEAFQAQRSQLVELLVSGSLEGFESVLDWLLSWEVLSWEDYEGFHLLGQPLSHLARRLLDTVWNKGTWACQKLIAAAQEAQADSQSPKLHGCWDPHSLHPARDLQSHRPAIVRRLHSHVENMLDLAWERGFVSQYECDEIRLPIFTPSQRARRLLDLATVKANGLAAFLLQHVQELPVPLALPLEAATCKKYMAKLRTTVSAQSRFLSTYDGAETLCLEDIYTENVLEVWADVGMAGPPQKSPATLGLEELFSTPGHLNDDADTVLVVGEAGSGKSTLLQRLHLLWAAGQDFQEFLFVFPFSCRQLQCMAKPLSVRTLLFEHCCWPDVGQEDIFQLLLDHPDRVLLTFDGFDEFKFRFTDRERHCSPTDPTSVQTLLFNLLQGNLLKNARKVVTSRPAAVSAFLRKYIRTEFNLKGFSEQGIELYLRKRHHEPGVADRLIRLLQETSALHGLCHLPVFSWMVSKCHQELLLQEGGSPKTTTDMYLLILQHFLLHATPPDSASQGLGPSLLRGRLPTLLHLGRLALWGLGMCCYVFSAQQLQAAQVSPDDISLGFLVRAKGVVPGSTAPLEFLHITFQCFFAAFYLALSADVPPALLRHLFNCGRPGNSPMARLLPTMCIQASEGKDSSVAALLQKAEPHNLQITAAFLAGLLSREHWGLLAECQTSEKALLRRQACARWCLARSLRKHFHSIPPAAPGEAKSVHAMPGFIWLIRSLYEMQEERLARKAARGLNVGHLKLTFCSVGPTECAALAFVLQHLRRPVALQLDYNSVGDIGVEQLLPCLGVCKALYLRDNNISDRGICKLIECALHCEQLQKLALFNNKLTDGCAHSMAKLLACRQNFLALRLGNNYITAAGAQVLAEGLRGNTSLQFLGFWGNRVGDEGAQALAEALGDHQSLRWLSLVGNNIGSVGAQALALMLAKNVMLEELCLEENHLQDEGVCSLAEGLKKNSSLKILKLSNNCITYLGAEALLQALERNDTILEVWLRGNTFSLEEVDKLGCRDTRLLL

## CCCNC(=O)CC[C@H]1NC(=O)c2cc(Oc3cccc(N(C)C)c3)c(NC(=O)COCc3ccccc3)cc2NC1=O
[1]
  inhibition: Dose-dependent effect
[2]
  TGI: inactive
[3]
  inhibition in vivo at 20 mg/kg: 67.3%
[4]
  inhibition: Dose-dependent effect
[5]
  IC50: 4.16 µM
[6]
  inhibition: Dose-dependent effect
[7]
  inhibition: Dose-dependent effect
[8]
  inhibition: Dose-dependent effect
[9]
  inhibition: Active
[10]
  inhibition: 54.6%
[11]
  inhibition: 60.9%
[12]
  inhibition: Dose-dependent effect
[13]
  inhibition: 35.2%
[14]
  inhibition: Active

From ChEMBL document CHEMBL4014339, “Discovery of 1,4-Benzodiazepine-2,5-dione (BZD) Derivatives as Dual Nucleotide Binding Oligomerization Domain Containing 1/2 (NOD1/NOD2) Antagonists Sensitizing Paclitaxel (PTX) To Suppress Lewis Lung Carcinoma (LLC) Growth in Vivo” (J Med Chem, 2017)
